Data: PMC10213863 (Cell Reports Medicine, 2023)

Experiments:
TLR2/6 = TLR2/6 (Homo sapiens, UniProt O60603+Q9Y2C9); assay: Ramos Blue reporter B cell line, FSL-1 stimulation; assay type: cell-based; settings: Ramos cells; up to 10 μM; n = 4, data not shown
Procedure, shortened: (§1)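 Ramos Blue B reporter cells were pre-treated 30 min at 37°C, 5% CO2 with increasing concentrations of test compound or 0.25% v/v DMSO. They were then stimulated with the respective agonist, and reporter activity was read.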

IL-1 receptor (IL-1R) = IL-1 receptor (IL-1R) (Homo sapiens, UniProt P14778); assay: Human PBMC cytokine secretion, IL-1 receptor agonist; assay type: cell-based; settings: human PBMCs; up to 10 μM; n = 5 donors, data not shown
Procedure, shortened: (§2)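 Human PBMCs were pre-incubated 30 min with test compound, then stimulated with the respective TLR or IL-1R agonist at doses from earlier work. Cytokines in supernatants were quantified by immunoassay. Viability across the dose range was checked by CellTiter-Glo.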

TLR3 = TLR3 (Homo sapiens, UniProt O15455); assay: Ramos Blue reporter B cell line, Poly; assay type: cell-based; settings: Ramos cells; Poly(I:C) stimulation
Procedure, shortened: as §1

TLR9 [1] = biological target: T1, TLR9 (Homo sapiens, UniProt Q9NR96); assay: Human whole blood assay, ODN-IFN-α; assay type: cell-based
T1 sequence (Q9NR96 26-1032): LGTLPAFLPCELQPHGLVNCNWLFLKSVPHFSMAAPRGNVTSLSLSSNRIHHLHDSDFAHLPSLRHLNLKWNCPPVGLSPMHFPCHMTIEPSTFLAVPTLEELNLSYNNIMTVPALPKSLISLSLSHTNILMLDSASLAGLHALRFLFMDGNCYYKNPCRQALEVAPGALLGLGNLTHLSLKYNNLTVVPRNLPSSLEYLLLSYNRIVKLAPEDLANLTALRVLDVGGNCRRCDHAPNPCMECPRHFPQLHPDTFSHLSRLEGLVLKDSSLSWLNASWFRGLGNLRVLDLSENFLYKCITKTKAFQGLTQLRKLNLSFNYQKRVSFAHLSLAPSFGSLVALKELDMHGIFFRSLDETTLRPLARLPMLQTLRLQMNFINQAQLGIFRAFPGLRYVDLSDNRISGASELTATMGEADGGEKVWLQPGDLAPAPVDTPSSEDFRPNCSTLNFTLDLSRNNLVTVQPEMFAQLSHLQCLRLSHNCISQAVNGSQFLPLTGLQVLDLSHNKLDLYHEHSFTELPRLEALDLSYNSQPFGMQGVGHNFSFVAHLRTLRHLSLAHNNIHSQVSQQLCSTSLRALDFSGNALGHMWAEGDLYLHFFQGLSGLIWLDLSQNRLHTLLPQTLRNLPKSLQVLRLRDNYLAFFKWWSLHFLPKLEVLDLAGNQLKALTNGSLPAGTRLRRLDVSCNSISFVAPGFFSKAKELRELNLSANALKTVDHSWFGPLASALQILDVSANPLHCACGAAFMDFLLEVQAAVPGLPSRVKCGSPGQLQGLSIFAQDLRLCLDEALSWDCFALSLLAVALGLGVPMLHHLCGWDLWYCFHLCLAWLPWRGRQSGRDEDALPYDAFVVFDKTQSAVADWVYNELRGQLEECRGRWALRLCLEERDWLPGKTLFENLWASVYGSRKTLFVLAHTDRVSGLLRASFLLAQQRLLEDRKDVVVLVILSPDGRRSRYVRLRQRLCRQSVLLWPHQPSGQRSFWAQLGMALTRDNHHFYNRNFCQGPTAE
Procedure, shortened: (§3)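 Fresh human blood or 129/Sv mouse blood was taken into citrate and diluted 1:1 with RPMI1640. It was pre-incubated 30 min at 37°C, 5% CO2 with increasing concentrations of test compound or 0.25% v/v DMSO (final). Blood was then stimulated with TLR agonists at doses from earlier work, or with R848 (3 μM), and cytokines were quantified. Viability was checked by ATPlite luminescence.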

[2] = test system: TMPD-induced peritonitis in Balb/c mice; assay: Mouse TMPD peritonitis; assay type: in vivo; settings: prophylactic oral b.i.d.
Procedure, shortened: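 Female Balb/c mice (5 per group) were dosed orally b.i.d. from day −1 with test compound in 0.5% MC/0.5% Tween80, or vehicle. On day 0 they were injected i.p. with 0.5 mL TMPD; naive mice were controls. Peritoneal lavage (HBSS, 2% FBS) supernatants were assayed for CCL2 by ELISA. Inflammatory monocytes were counted by flow (live/dead, CD11b, Ly6C, Ly6G). ISGs were measured by qPCR (2−ΔΔCt vs HPRT, triplicates), averaged and normalized to naive = 100%.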

TLR5 = TLR5 (Homo sapiens, UniProt O60602); assay: Human PBMC cytokine secretion, TLR5 agonist; assay type: cell-based; settings: human PBMCs; up to 10 μM; n = 5 donors, data not shown
Procedure, shortened: as §2

TLR9 [3] = biological target: T1, TLR9; assay: Human PBMC assay, ODN2216-induced IFN-α; assay type: cell-based
Procedure, shortened: as §2

mouse blood = assay: Cell viability in mouse blood; assay type: cell-based; settings: up to 10 μM
Procedure, shortened: as §3

Chain of IL-1 receptor (IL-1R) (P14778 18-569): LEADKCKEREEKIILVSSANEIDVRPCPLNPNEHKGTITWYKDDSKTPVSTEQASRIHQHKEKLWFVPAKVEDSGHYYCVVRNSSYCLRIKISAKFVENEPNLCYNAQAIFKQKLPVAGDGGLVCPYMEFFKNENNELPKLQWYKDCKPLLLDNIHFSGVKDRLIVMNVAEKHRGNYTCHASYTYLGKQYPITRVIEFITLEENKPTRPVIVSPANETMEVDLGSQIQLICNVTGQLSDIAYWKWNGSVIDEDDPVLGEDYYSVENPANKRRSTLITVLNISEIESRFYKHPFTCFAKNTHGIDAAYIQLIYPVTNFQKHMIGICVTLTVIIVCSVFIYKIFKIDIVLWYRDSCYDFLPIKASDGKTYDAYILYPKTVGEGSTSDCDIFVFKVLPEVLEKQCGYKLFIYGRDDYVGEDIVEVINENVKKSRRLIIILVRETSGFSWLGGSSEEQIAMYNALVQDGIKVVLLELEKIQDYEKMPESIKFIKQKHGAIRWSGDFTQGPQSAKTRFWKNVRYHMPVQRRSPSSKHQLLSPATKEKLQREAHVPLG
Chain of TLR2/6 (O60603 21-784): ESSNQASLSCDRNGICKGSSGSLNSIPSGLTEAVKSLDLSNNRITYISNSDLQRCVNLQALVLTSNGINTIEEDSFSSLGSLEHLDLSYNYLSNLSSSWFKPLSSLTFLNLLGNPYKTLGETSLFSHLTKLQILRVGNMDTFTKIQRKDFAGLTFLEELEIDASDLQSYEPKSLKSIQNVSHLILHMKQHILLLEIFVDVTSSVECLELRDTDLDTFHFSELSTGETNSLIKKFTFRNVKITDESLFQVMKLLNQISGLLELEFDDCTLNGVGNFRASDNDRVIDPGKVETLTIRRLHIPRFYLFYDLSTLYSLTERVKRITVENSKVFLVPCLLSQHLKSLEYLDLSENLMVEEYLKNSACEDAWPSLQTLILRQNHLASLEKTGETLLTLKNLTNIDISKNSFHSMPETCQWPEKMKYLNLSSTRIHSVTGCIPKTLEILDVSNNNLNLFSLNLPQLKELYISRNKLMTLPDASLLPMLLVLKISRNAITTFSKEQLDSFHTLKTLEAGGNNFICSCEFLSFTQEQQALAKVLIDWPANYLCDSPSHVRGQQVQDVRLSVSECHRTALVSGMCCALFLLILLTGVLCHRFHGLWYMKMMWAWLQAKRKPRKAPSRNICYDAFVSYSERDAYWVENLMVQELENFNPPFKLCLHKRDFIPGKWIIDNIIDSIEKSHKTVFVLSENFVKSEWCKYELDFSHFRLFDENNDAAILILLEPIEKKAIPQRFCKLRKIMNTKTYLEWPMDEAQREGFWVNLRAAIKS
Chain of TLR2/6 (Q9Y2C9 32-796): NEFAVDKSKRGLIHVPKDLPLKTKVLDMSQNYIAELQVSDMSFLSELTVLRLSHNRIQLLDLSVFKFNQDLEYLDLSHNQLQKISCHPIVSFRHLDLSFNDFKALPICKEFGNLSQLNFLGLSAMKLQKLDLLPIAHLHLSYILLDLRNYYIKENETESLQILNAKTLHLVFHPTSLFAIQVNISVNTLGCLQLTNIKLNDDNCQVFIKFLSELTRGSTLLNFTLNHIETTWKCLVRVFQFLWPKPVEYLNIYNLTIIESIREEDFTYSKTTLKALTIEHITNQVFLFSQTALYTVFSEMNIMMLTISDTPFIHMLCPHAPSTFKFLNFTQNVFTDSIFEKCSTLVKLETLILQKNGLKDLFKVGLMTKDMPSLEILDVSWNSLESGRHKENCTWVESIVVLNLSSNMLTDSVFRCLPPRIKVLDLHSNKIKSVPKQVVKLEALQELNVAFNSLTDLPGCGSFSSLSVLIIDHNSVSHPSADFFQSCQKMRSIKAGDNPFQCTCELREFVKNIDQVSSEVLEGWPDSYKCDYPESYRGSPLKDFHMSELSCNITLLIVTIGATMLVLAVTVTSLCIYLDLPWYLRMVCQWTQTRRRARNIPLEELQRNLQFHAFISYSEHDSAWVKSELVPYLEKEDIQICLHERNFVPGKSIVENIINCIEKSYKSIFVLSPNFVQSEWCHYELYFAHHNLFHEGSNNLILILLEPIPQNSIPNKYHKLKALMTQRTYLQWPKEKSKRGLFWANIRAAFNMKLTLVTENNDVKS
Chain of TLR3 (O15455 24-904): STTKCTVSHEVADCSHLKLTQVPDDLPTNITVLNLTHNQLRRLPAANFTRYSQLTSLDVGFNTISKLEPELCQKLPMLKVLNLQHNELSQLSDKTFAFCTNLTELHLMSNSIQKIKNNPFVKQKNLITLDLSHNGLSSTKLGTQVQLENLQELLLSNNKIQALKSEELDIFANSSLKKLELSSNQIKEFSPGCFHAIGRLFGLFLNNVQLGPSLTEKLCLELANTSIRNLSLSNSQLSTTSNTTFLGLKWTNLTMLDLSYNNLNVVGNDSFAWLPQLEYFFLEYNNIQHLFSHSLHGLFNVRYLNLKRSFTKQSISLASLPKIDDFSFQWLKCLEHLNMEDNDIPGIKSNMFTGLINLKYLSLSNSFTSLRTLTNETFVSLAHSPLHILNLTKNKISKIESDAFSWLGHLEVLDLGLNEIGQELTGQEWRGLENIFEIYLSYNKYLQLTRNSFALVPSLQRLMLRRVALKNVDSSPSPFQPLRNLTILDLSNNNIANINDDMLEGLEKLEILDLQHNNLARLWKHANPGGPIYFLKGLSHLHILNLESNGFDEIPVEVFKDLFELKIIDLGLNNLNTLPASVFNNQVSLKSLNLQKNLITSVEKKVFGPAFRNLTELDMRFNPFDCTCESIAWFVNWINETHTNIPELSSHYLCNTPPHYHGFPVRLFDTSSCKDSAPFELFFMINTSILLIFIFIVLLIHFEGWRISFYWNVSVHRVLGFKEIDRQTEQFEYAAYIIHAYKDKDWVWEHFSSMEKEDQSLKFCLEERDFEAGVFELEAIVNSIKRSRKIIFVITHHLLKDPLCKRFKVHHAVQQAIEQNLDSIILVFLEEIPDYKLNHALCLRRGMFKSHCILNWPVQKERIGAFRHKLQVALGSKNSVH
Chain of TLR5 (O60602 21-858): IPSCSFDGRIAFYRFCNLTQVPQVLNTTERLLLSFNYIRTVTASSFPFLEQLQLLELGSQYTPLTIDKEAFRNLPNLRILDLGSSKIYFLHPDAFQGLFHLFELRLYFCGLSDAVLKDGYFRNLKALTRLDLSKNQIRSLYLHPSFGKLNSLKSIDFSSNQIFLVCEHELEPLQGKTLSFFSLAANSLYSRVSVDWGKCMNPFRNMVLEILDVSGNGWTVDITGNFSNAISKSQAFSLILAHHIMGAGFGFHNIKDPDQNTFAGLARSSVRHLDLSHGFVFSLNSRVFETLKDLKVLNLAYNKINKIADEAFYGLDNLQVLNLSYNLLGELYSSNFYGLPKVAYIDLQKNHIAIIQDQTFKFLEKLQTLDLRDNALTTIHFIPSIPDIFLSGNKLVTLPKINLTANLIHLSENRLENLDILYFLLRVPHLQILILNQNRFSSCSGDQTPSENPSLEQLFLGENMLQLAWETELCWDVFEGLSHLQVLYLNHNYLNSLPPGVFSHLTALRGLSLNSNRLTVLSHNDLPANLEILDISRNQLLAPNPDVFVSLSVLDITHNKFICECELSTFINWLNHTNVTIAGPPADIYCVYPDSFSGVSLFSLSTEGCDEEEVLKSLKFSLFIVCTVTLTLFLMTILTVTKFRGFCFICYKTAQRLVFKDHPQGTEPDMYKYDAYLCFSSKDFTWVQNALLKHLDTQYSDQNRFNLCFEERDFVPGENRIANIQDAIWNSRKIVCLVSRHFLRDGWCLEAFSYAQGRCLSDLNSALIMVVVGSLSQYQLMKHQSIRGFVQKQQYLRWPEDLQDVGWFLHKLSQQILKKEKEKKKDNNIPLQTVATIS

Cc1cc(N2CCc3c(c(C)nn3CC34CCC(NC(=O)[C@@H]5COCCN5)(CC3)CC4)C2)c2cnn(C)c2n1 [MHV370, (S)-N-(4-((5-(1,6-dimethyl-1H-pyrazolo[3,4-b]pyridin-4-yl)-3-methyl-4,5,6,7-tetrahydro-1H-pyrazolo[4,3-c]pyridin-1-yl)methyl)bicyclo[2.2.2]octan-1-yl)morpholine-3-carboxamide]
interference with TLR2/6-driven activity (TLR2/6): did not interfere | interference with cytokine secretion, IL-1R agonist (IL-1 receptor (IL-1R)): did not significantly interfere | inhibitory activity against TLR3 (TLR3): no or very limited inhibitory activity | IC50 (TLR9 [1]): 1320 nM | ex vivo stimulated PD marker CD69 in peripheral blood [2]: reduced in peripheral blood of mice in a dose-dependent manner | panel of ISGs in peritoneal cells and blood [2]: dose-dependently suppressed | inflammatory monocytes and CCL2 in the peritoneum ([2]; day 7): dose-dependent reduction | interference with cytokine secretion, TLR5 agonist (TLR5): did not significantly interfere | IC50 (TLR9 [3]): 1300 nM | effect on cell viability (mouse blood): did not show
